Reference: ChEMBL document CHEMBL4513216, “Probing the Open Global Health Chemical Diversity Library for Multistage-Active Starting Points for Next-Generation Antimalarials” (ACS Infect Dis, 2020)

Test: Toxicity liver stage against HepG2, at 10uM
Assay type: cell-based
Set-up: test concentration 10 uM, cell line HepG2-A16-CD81EGFP
Conditions: human, HepG2-A16-CD81EGFP cells; read-out: INHIBITION
Method in brief: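 Uninfected HepG2-A16-CD81EGFP cells, 3 × 10^3 per well, 1536-well, plated on prespotted compound at 10 μM final, parasite-free screening media added to match infected plates; puromycin 10 μM positive, DMSO 0.5% negative; run in parallel with 48 h PbLuc assay at 37 °C, 5% CO2; viability by CellTiter-Glo luminescence, normalized to controls.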

| SMILES | cytotoxicity at 10 µM [%] |
| --- | --- |
| O=C(CCC(=O)Nc1nnc(C2CCCCC2)s1)NCC1CCCO1 (stereo not given) | -7.7 |
| CC1CCCN(Cc2coc(-c3cccc(F)c3)n2)C1 (stereo not given) | -16.7 |
| O[C@@H]1C[C@@H](c2nc(Cc3ccccc3)no2)N(Cc2ccc(F)cc2)C1 | 0.296 |
| Cc1ccc(CNC2(Cc3cc(-c4cccc(O)c4)on3)COC2)o1 | -0.873 |
| O[C@@H]1C[C@@H](c2nc(-c3ccc(F)cc3)no2)N(C2CCOCC2)C1 | 4.51 |
| CN1Cc2ccccc2N(CC(O)C(F)(F)F)CCC1=O (stereo not given) | 0.905 |
| CC(C)CN1C[C@@H]2CN(S(=O)(=O)c3cccs3)C[C@@H]2C1=O | 4.09 |
| COCCN1C(=O)CCC12CCCN(C(=O)NC(C)C)CC2 (stereo not given) | 1.32 |
| Cc1ccc(CN2C[C@H]3C[C@H](C(=O)NCC4CC4)N(C)[C@H]3C2)o1 | -3.13 |
| CCOCC1COCCC12CCN(C(=O)CS(C)(=O)=O)CC2 (stereo not given) | -1.99 |
| COC[C@]12COC[C@H]1CN(C(=O)c1ccc(F)cc1C)C2 | -135 |
| CCn1cc2c(n1)CN(S(=O)(=O)c1ccc(C)cc1)CC2COC (stereo not given) | 5.77 |
| N#Cc1cccc(N2CCCC3(CN(C(=O)[C@H]4CCCO4)CCO3)C2)c1 (stereo not given in full) | 3.53 |
| c1cnc(NCc2noc3c2CN(C2CCOC2)CC3)nc1 (stereo not given) | -3.71 |
| Cc1cccc(CN2CCc3ncnc(Oc4cccnc4)c3CC2)n1 | -139 |
| O=C(Cc1ccccn1)N1CCn2cc(Cn3cncn3)nc2C1 | -129 |
| CC(C)(C)NC(=O)COc1ccc(CNCCOc2ccccn2)cc1 | -3.76 |
| CCOCc1cccc(S(=O)(=O)Nc2ccn(CC)n2)c1 | 4.84 |
| CN(C)C(=O)c1cn[nH]c1C1CCCN1Cc1c[nH]cn1 (stereo not given) | -3.3 |
| O=C1CN([C@@H]2CC[C@@H](NS(=O)(=O)c3ccccc3F)[C@H]2O)CCN1 | 1.06 |
| O=C(c1cnco1)N1CCC(Cc2ccc3ncccc3c2)CC1 | 7.22 |
| CC1(C(=O)N2CCN(c3ncccn3)CC2)CNCCO1 (stereo not given) | -0.79 |

| SMILES | cytotoxicity at 10 µM [%] |
| --- | --- |
| Cc1cc(C(=O)NC(C)Cc2cccc(Cl)c2)n(C)n1 (stereo not given) | 10.9 |
| CCNC(=O)CN(CC)S(=O)(=O)c1c(Br)cc2[nH]c(=O)oc2c1Cl | 9.69 |
| CC(C)(C)OC(=O)N[C@H]1CCN(C(=O)c2cc(Cl)c[nH]2)C1 | -2.84 |
| CC(c1nc(C2CC2)no1)N1CCN(CCn2ccccc2=O)CC1 (stereo not given) | 25.8 |
| N#CCSCC(=O)NCC1CCCCC1 | 8.32 |
| O=C(NCC1CCS(=O)(=O)C1)c1ccc(NC(=O)c2ccco2)cc1 (stereo not given) | 3.25 |
| CCS(=O)(=O)CCSc1ccc(Cl)cc1 | -1.13 |
| CC(C)(C)OC(=O)NCCC(=O)NCC(O)c1cccc(F)c1 (stereo not given) | -2.48 |
| CC(NC(=O)N1CCC1)c1ccc(S(C)(=O)=O)cc1 (stereo not given) | -4.22 |
| CCCN(C(=O)CN1CCn2c(nnc2C2CC2)C1)C1=CCCCC1 | 6.19 |
| O=C(Nc1ccnc(OC2CCOC2)c1)c1cccs1 (stereo not given) | 5.42 |
| Cc1nn(CC(O)CN2CCc3ccccc3C2)c(=O)c2ccccc12 (stereo not given) | 11.1 |
| CC(NC(=O)NCc1cscn1)c1ccc(N2CCOCC2)cc1 (stereo not given) | -0.736 |
| COc1ccccc1NCC(=O)NCc1ccc(-c2ccn[nH]2)cc1 | -1.99 |
| NC(=O)C1CCN(C(=O)c2ccccc2OCc2ccncc2)CC1 | 1.02 |
| CN(C)S(=O)(=O)N1CCN(C(=O)c2cc(-c3ccccc3)[nH]n2)CC1 | -0.665 |
| CS(=O)(=O)NCc1ccc(NC(=O)CC2=CCCCC2)cc1 | -2.48 |
| CN(CC(F)(F)F)C(=O)CNC(=O)N1CCCC(C(F)(F)F)C1 (stereo not given) | 0.601 |
| Cc1nccn1CCCNc1ncccc1C#N | -9.09 |
| CN(Cc1cnn(C)c1)C(=O)c1ccc(Cl)c(N2CCNC2=O)c1 | -10.8 |
| O=C(Cc1cccc(F)c1)NC1CCCc2cn[nH]c21 (stereo not given) | 16.5 |
| Cn1nccc1NC(=O)CN1CCc2sccc2C1 | 1.09 |

| SMILES | cytotoxicity at 10 µM [%] |
| --- | --- |
| O=C(NC1(c2cccc(F)c2)CCOCC1)c1ccoc1 | -9.41 |
| CC1CCCN(CCNC(=O)c2cncnc2C(C)C)C1 (stereo not given) | -10.6 |
| COc1ccc(CNC(=O)NCC2CCOC2)c(C(F)(F)F)c1 (stereo not given) | -8.28 |
| COC[C@@]12CCC[C@@H]1CN(C(=O)N1CCCC1)C2 | 7.9 |
| Cc1ccc(N2CCC3(CCCN(C(=O)c4cnccn4)C3)C2)nn1 (stereo not given) | 1.14 |
| FC(F)(F)c1ccc(-c2cc(NC3CCNCC3)nc3[nH]ccc23)nc1 | -0.608 |
| OCCCN1CCc2[nH]nc(C(c3ccccc3)c3ccccc3)c2C1 | -0.869 |
| Cn1cc(C(=O)N2CCC(c3nccn3Cc3ccncc3)CC2)cn1 | -0.658 |
| COc1ccc2nc(CNC(=O)C3CC4(CCNCC4)CN3C)[nH]c2c1 (stereo not given) | 0.488 |
| Cc1ccc2nc(C)c(C)c(C(=O)N3CCN(c4nccs4)CC3)c2c1 | 3.96 |
| CC(C)CCN1CC2(CCN(C3CCCOC3)CC2)OC1=O (stereo not given) | 6.31 |
| CN(C)c1ccccc1C(=O)N1CCCC(c2ccc(C(=O)O)cc2)C1 (stereo not given) | 16.2 |
| Cc1cc(C(=O)N2CCC3(CCNCC3)CC2)c2cccc(C)c2n1 | -15.6 |
| CC(C)NC(=O)N1CCC(c2nccn2C(C)C)CC1 | -6.77 |
| Cc1cnccc1CN1CCN(C)C2(CCC(=O)N(CC3CC3)CC2)C1 (stereo not given) | -3.51 |
| COCCOC1CCN(C(C(=O)O)c2ccc(OC)c(F)c2)CC1 (stereo not given) | 7.42 |
| Cc1nsc(NC(=O)NC2(CN3CCOCC3)CCCCC2)n1 | -3.82 |
| Cc1nc2c(c(NCCc3nc(C)c(Cl)s3)n1)CCNCC2 | -9.28 |
| CCc1cc(NCC(O)CN2CCCC2)ncn1 (stereo not given) | 6.09 |
| COCC[C@]1(O)CCN(Cc2ccccn2)C[C@H]1C | -7.72 |
| O=C(c1cc(-n2cccn2)ccc1Cl)N1CCC(N2CCCC2=O)CC1 | -2.08 |
| CCn1ncc(CN2CCCC(C(=O)c3ccc(Cl)cc3)C2)c1C (stereo not given) | 0.522 |

| SMILES | cytotoxicity at 10 µM [%] |
| --- | --- |
| Cc1cc(N2CCC(C(=O)O)(n3ccc(C(C)C)n3)CC2)nc(N)n1 | 0.445 |
| Cc1nc2c(C)cccc2cc1C(=O)N1CCC2(CCCNC2)C1 (stereo not given) | -10.3 |
| COc1ccc(NC2(C(=O)N3CCCn4cncc4C3)CCCC2)cc1 | 10.2 |
| O=C(NCc1cccnc1N1CCCC(O)C1)c1ccc2[nH]nnc2c1 (stereo not given) | 11.4 |
| Cc1nc(O)cc(CCNC(=O)c2ccccc2N2CCCC2)n1 | 10.4 |
| Cc1ccc(C(=O)NCCC(C)C)cc1NS(C)(=O)=O | 10.9 |
| CCc1ccc(CN2CCC(CNS(=O)(=O)C3CC3)C2)nc1 (stereo not given) | -4.69 |
| Cc1nc2c(cc1C(=O)Nc1ccccc1Cl)c(=O)n(C)c(=O)n2C | -5.06 |
| CCCc1cc(C(=O)N2C[C@@H](C)[C@](O)(C3CCC3)C2)[nH]n1 | 10.1 |
| CCCOC1CCCN(C(=O)c2cc(CN(CC)CC)c(CC)o2)C1 (stereo not given) | 10.1 |
| CN(C)c1nc2c(c(N3CCC(O)CC3)n1)CN(CC1CCNC1)CC2 (stereo not given) | -10.5 |
| COCC(O)CNC(=O)c1cnc(-c2ccccc2)nc1O (stereo not given) | -10.2 |
| Cc1ccc(NC(=O)C2=CN=S=N2)cc1 | 3.51 |
| COc1ccc(CN2CCCN(C(=O)C(C)n3ccnc3)CC2)cc1 (stereo not given) | -14.1 |
| CC(C)c1nc(C(=O)NCCn2ccnc2)nn1-c1cccc(F)c1 | -7.64 |
| COC(=O)c1ccc(N2CCN(CCC#N)C(C)C2)cc1 (stereo not given) | -11.3 |
| COc1c(CNCCNC(=O)Cc2ccc(F)cc2)c(C)nn1C | -3.09 |
| COc1ccc(C)cc1CNCc1ccc(-n2nc(C)cc2C)nc1 | 0.813 |
| CC(O)CN1CCN(Cc2nnc(C3CC3)o2)CC1 (stereo not given) | -10 |
| CC(C)(C)c1cnc(CN2CCCC2Cn2cccn2)o1 (stereo not given) | -9.6 |
| Cn1c(C2CC2)nc2c1CCN(CCOc1ccc(C#N)cc1)C2 | -9.39 |
| COC(=O)C(c1cc(F)ccc1F)N(C)C(=O)c1cccnc1O (stereo not given) | -0.289 |

| SMILES | cytotoxicity at 10 µM [%] |
| --- | --- |
| CCn1cc(C(=O)NCc2csc(Br)c2)cn1 | 4.84 |
| Cc1oc(C)c(C(=O)N2CCCN(Cc3cscn3)CC2)c1C | 6.88 |
| CC(c1nc(C2CC2)no1)N1CCN(Cc2ccsc2)CC1 (stereo not given) | 0.993 |
| CCOc1ccc(Br)cc1C1CCCCN1 (stereo not given) | 7.16 |
| Cn1cnc2c1C(COCc1ccccc1)N(Cc1ccccn1)CC2 (stereo not given) | 9.82 |
| CCOC1COC2(CCN(Cc3cccnc3OC)CC2)C1 (stereo not given) | -2.47 |
| Cc1ccc(CN2CCc3[nH]nc(C(=O)N4CCNC(=O)C4)c3C2)s1 | 12 |
| CC[C@@H]1N(Cc2ccncc2)CCC[C@]12CCC(=O)N2C | 10.5 |
| CS(=O)(=O)N1CCOCC2(CCN(C(=O)c3cccnc3)CC2)C1 | -10.1 |
| COCC1CC2(CCN(C(=O)c3occc3C)CC2)CN1C(C)C (stereo not given) | 12 |
| COCC1CN(Cc2ccc(OC)cc2)Cc2nnn(CC3CC3)c21 (stereo not given) | -2.47 |
| CCCN1CCCn2c(nc(CNC(=O)c3ccsc3)cc2=O)C1 | 6.89 |
| c1coc(CN2CCn3c(COCC4CC4)nnc3C2)c1 | 6.28 |
| CCc1cnc(N2C[C@H]3CN(Cc4csc(C)n4)C(=O)[C@H]3C2)nc1 | 9.43 |
| CC(C)CN1CCC(N2CCC(C(=O)N(C)C)CC2)CC1 | 16.9 |
| CC(C)N1CCO[C@H]2CN(C(=O)Cc3cccs3)C[C@H]21 | 7.07 |
| COc1ccc(CC(=O)N2C[C@H]3CN(Cc4ccccn4)C[C@H]3C2)cc1 | 3.5 |
| CN(C)CCOCC1CN(Cc2ccoc2)Cc2nnn(C)c21 (stereo not given) | -1.53 |
| c1ccc(N2CC3(CCN(Cc4cccnc4)C3)C2)nc1 | 1.11 |
| CNC(=O)CN1CCOCC2(CCCN(Cc3cccnc3)C2)C1 (stereo not given) | -6.02 |
| O=C1[C@@H]2CC[C@@H](CN(Cc3ccccc3OC(F)F)C2)N1CC1CC1 | -6.17 |
| CCCn1cc(C(=O)NC2CCC(n3cnnc3)CC2)c(C)n1 (stereo not given) | 0.642 |
